Published values gathered from unrelated publications.
Lines come from different studies, so protocols differ.
Target: Serine/threonine-protein kinase PknB (pknB, Mycobacterium tuberculosis, UniProt P9WI81)

SMILES | assay | conditions | measurement | result
COc1cc(Nc2ncc(F)c(Nc3ccc4c(n3)NC(=O)C(C)(C)O4)n2)cc(OC)c1OC | binding, competition with immobilised ligand | 10 µM | inhibition | 46%
Cc1ccc(C(=O)Nc2ccc(CN3CCN(C)CC3)c(C(F)(F)F)c2)cc1C#Cc1cnc2cccnn12 | cell-free assay | 23.5 nM | remaining signal | 98%
Nc1ncnc2occ(-c3ccc(NC(=O)Nc4cc(C(F)(F)F)ccc4F)cc3)c12 | cell-free assay | 20 µM | remaining signal | 66%
CN(C)c1nccc(-c2cnn3ncccc23)n1 | binding | 1 µM | remaining binding | 76%
C[C@H](c1ccnc(Nc2nc3ccc(-c4cc(N(C)C)ncn4)cc3[nH]2)c1)N1CCN(C(=O)CC(F)(F)F)CC1 | cell-free assay, competition with immobilised ligand | 0.1 µM | remaining binding | 91%
Nc1ncc(-c2nc(N3CCOCC3)nc(N3CCOCC3)n2)c(C(F)F)n1 | cell-free assay | 10 µM | remaining signal | 66%
C[C@@H]1CN(c2cc(-c3n[nH]c4ccc(OC5(C)CC5)cc34)ncn2)C[C@H](C)O1 | cell-free assay, competition with immobilised ligand | 0.1 µM | remaining binding | 95%
CC1CCCN1c1nccc(-c2cnn3ncccc23)n1 (centres unmarked) | binding | 1 µM | remaining binding | 100%
